According to ChEMBL document CHEMBL1158708, “Cerylimycins [corrected] A and B: antibacterial triterpenes from the new species Tricholoma sp. AU1” (J Nat Prod, 2005):

What was measured:
Klebsiella pneumoniae = test: Antimicrobial activity against Klebsiella pneumoniae after 18 hrs; format: functional, organism-based
Summary of the method: (§1)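 Strains grown on Mueller-Hinton agar, then in Mueller-Hinton broth with CaCl₂/MgCl₂ at 37 °C for 18 h. Serially diluted (K. pneumoniae and P. aeruginosa 10^-6, S. aureus 10^-8, S. pneumoniae 10^-4, as cfu/mL) and equilibrated 30 min at 37 °C. Incubated with samples, shaken at 37 °C and 60% humidity for 18 h. Read at OD650. Streptomycin 50 μg/mL control wells.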

Pseudomonas aeruginosa = test: Antimicrobial activity against Pseudomonas aeruginosa after 18 hrs; format: functional, organism-based; summary of the method: as §1
Staphylococcus aureus = test: Antimicrobial activity against Staphylococcus aureus after 18 hrs; format: functional, organism-based; summary of the method: as §1
Streptococcus pneumoniae = test: Antimicrobial activity against Streptococcus pneumoniae after 18 hrs; format: functional, organism-based; summary of the method: as §1
THP-1 = test: Cytotoxicity against human THP1 cells after 72 hrs by WST-1 assay; format: cell-based; conditions: THP-1, 72 h
Summary of the method: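 THP-1 cells kept in RPMI 1640 with 10% FBS, 2 mM L-glutamine, penicillin/streptomycin and 10 μM 2-mercaptoethanol at 37 °C, 5% CO₂. Seeded at 2.5 × 10⁴ cells/well and exposed to samples at 250 μg/mL final for 72 h. WST-1 added for 1–2 h, absorbance read at 450 nm. Controls were 10 μM camptothecin and 0.1% DMSO.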

`C=C1CC[C@H]2C(C)(C)[C@H](O)CC[C@]2(C)[C@@H]1C[C@@H]1CCC(=C)[C@H](CC/C(C)=C/CO)[C@@]1(C)C(=O)O` [TRICHOMYCIN B] gave an IC50 (Klebsiella pneumoniae) of over 473 µM, an IC50 (Pseudomonas aeruginosa) of over 473 µM and an IC50 (Staphylococcus aureus) of 12 µM. For the same compound, the IC50 (Streptococcus pneumoniae) was 6 µM and the IC50 (THP-1) was 640 µM.

`C=C1CC[C@H]2C(C)(C)[C@H](O)CC[C@]2(C)[C@@H]1C[C@@H]1CCC(=C)[C@H](CC/C(C)=C/COC=O)[C@@]1(C)C(=O)O` [TRICHOMYCIN A] showed an IC50 (Klebsiella pneumoniae) of over 500 µM, an IC50 (Pseudomonas aeruginosa) of over 500 µM and an IC50 (Staphylococcus aureus) of 12 µM. For the same compound, the IC50 (Streptococcus pneumoniae) was 5 µM and the IC50 (THP-1) was over 1000 µM.
